Results pooled from the literature.
Target: Protein kinase C iota type (PRKCI, Homo sapiens, UniProt P41743)
One construct used (P41743 1-596): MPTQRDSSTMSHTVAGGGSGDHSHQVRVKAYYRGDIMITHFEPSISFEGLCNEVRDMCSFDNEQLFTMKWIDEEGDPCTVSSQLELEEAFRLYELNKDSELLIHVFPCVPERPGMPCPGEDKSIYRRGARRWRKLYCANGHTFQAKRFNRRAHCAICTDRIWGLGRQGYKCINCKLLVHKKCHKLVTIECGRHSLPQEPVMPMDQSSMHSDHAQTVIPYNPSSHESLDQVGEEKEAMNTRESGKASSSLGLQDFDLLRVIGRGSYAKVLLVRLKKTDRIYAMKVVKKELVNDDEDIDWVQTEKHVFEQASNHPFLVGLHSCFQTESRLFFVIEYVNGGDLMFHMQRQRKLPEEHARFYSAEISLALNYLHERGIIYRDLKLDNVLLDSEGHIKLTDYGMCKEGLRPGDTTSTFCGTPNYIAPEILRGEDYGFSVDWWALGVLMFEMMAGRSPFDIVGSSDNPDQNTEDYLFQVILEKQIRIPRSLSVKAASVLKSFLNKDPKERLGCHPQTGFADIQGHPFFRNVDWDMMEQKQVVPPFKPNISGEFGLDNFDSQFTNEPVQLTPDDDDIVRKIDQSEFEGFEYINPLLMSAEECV

Compound | read-out | method | tested at | remaining binding
N#Cc1ccc(Nc2ccc3[nH]c(=O)[nH]c3c2)c(Cl)c1 | cell-free assay | competition with immobilised ligand | 1 µM | 86%
O=C(Nc1c[nH]nc1C(=O)NC1CCNCC1)c1cc(F)cc(F)c1 | binding | competition with immobilised ligand | 1 µM | 84%
N[C@H]1CCN(c2nccc(-c3cnn4ncccc34)n2)C1 | binding |  | 1 µM | 37%
Cc1cnc(Nc2ccc(C(=O)N3CCC(N4CCCC4)CC3)cc2)nc1-c1cc2ccccc2s1 | binding | competition with immobilised ligand | 1 µM | 83%
c1cnn2ncc(-c3ccnc(N4CCC45COC5)n3)c2c1 | binding |  | 1 µM | 58%
O=C(c1ccc(Nc2ncc(Cl)c(-c3ccc(Cl)s3)n2)cc1)N1CCC(N2CCCC2)CC1 | binding | competition with immobilised ligand | 1 µM | 98%
CN([C@@H]1CCc2c(CC(=O)O)c3ccccc3n2C1)S(=O)(=O)c1ccc(F)cc1 | cell-free assay | competition with immobilised ligand | 1 µM | 100%
COc1ncc2cc3ccccc3nc2c1C#N | cell-free assay | competition with immobilised ligand | 5 µM | 100%
C[C@@H]1CCN(c2nccc(-c3cnn4ncccc34)n2)C1 | binding |  | 1 µM | 64%
NS(=O)(=O)c1cc(NC(=O)C2(c3ccccc3Cl)CC2)ccc1Oc1cccc(Cl)c1 | cell-free assay | competition with immobilised ligand | 1 µM | 98%
CN(C)c1nccc(-c2cnn3ncccc23)n1 | binding |  | 1 µM | 81%
O=C1NC(c2ccccn2)Sc2ccccc21 (centres unmarked) | cell-free assay | competition with immobilised ligand | 1 µM | 72%
COc1cnc(Nc2cccc(S(N)(=O)=O)c2)nc1N1CCN(c2ccccc2)C(=O)C1 | binding | competition with immobilised ligand | 1 µM | 96%
Cc1cnn2ncc(-c3ccnc(N(C)C)n3)c2c1 | binding |  | 1 µM | 81%
CCN1CCN(Cc2ccc(C(=O)Nc3ccc(C)c(Oc4ccc5c(c4)CC(=O)N5)c3)cc2C(F)(F)F)CC1 | binding | competition with immobilised ligand | 1 µM | 100%
CC(=O)N1CCC(c2ccc(C(=O)NC(=N)N)cc2C(F)(F)F)CC1 | cell-free assay | competition with immobilised ligand | 1 µM | 100%
CN(CCCC(F)(F)F)c1nccc(-c2cnn3ncccc23)n1 | binding |  | 1 µM | 100%
C[C@@H](c1ccc(-n2cnc3c(N)ncnc32)cc1)N1CCc2nn(C)c(Cc3ccccc3)c2C1=O | binding | competition with immobilised ligand | 0.1 µM | 82%
O=C(c1ccc(Nc2nccc(-c3cc4ccccc4s3)n2)cc1)N1CCC(N2CCCC2)CC1 | binding | competition with immobilised ligand | 1 µM | 54%
Cc1c(NC(=O)c2cc(C(N)=O)nc3cc(F)ccc23)c(C(F)(F)F)nn1Cc1ccc(C(C)(C)C)cc1 | cell-free assay | competition with immobilised ligand | 1 µM | 98%
